ChEMBL document CHEMBL1124370 (1989)
Blank lines part the entries; values can stand above or below the molecule they belong to. Activity calls are given as the source filed them. No cut-off for these calls is given here.

What was measured:
[1] = system: Rattus norvegicus; experiment: In vivo inhibition of galactitol accumulation in the sciatic nerves of rat at a dose of 100 mg/kg/day; NS=not significant; assay type: functional, organism-based; settings: Sciatic nerve
[2] = target: Aldo-keto reductase family 1 member B1 (Bos taurus) (UniProt P16116); experiment: Inhibition of aldose reductase in partially purified bovine lens preparation at 10e-6 M.
Summary of the method: (§1)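 Aldose reductase partially purified from bovine lens, with the final chromatographic step of the earlier preparation omitted. Assay run in duplicate with test compound at 1 × 10^-6 M or 1 × 10^-7 M. Reported as % inhibition of enzymatic activity.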

[3] = system: Rattus norvegicus; experiment: […] inhibition of sorbitol accumulation in rat sciatic nerves at 10e-5 M concentration; assay type: functional, Sciatic nerve
Summary of the method: (§2)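 Sciatic nerves were taken from male Sprague-Dawley rats (200–250 g) after CO2 euthanasia. Nerves were incubated 3 h at 37 °C under 95% air/5% CO2 in Hank's salts buffer, pH 7.4, with 50 mM glucose and (0–5)×10^-5 M compound, in triplicate. Nerve sorbitol was measured spectrofluorometrically in duplicate, and the read-out was % inhibition of sorbitol accumulation.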

[4] = system: Rattus norvegicus; experiment: In vivo inhibition of galactitol accumulation in the diaphragm of rat at a dose of 100 mg/kg/day; assay type: functional
[5] = system: Rattus norvegicus; experiment: […] inhibition of sorbitol accumulation in rat sciatic nerves at 10e-6 M concentration; NS=not significant; assay type: functional; settings: Sciatic nerve; summary of the method: as §2
[6] = system: Rattus norvegicus; experiment: In vivo inhibition of galactitol accumulation in the diaphragm of rat at a dose of 67 mg/kg/day; NS =not significant; assay type: functional, organism-based
[7] = system: Rattus norvegicus; experiment: In vivo inhibition of galactitol accumulation in the sciatic nerves of rat at a dose of 67 mg/kg/day; NS=not significant; assay type: functional, organism-based; settings: Sciatic nerve
[8] = target: Aldo-keto reductase family 1 member B1 (Bos taurus) (UniProt P16116); experiment: […] inhibition of aldose reductase in partially purified bovine lens preparation at 10e-7 M concentration
Summary of the method: (§3)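 Enzyme partially purified from bovine lens by a published method, with the final chromatographic step omitted. Test compound was added at 1×10^-6 or 1×10^-7 M. Assays were run in duplicate, and the read-out was % inhibition of enzymatic activity.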

[9] = system: Rattus norvegicus; experiment: In vivo inhibition of galactitol accumulation in the diaphragm of rat. at a dose of 100 mg/kg/day; assay type: functional
[10] = system: Rattus norvegicus; experiment: […] inhibition of sorbitol accumulation in rat sciatic nerves at 5*10e-6 M concentration; assay type: functional, Sciatic nerve; settings: in the assay text read “In vitro” for “In vivo”
Summary of the method: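 Sciatic nerves from male Sprague-Dawley rats (200–250 g), removed after CO2 euthanasia, incubated ex vivo for 3 h at 37 °C under 95% air/5% CO2 in Hank's salts buffer, pH 7.4, with 50 mM glucose and 5 × 10^-6 M test compound. Triplicate incubations; nerve sorbitol measured in duplicate by spectrofluorometric assay. Reported as % inhibition of sorbitol accumulation.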

[11] = system: Rattus norvegicus; experiment: In vivo inhibition of galactitol accumulation in the sciatic nerves of rat at a dose of 100 mg/kg/day; assay type: functional; settings: Sciatic nerve
[12] = system: Rattus norvegicus; experiment: In vivo inhibition of sorbitol accumulation in rat sciatic nerves at 5*10e-5 M concentration; assay type: functional, Sciatic nerve; settings: in the assay text read “In vitro” for “In vivo”; summary of the method: as §2
[13] = system: Rattus norvegicus; experiment: In vivo inhibition of galactitol accumulation in the diaphragm of rat. at a dose of 26 mg/kg/day; assay type: functional
[14] = target: Aldo-keto reductase family 1 member B1 (Bos taurus) (UniProt P16116); experiment: Inhibition of aldose reductase in partially purified bovine lens preparation at 10e-7 M concentration; summary of the method: as §1
[15] = system: Rattus norvegicus; experiment: In vivo inhibition of galactitol accumulation in the sciatic nerves of rat at a dose of 26 mg/kg/day; assay type: functional; settings: Sciatic nerve
[16] = target: Aldo-keto reductase family 1 member B1 (Bos taurus) (UniProt P16116); experiment: […] inhibition of aldose reductase in partially purified bovine lens preparation at 10e-6 M concentration; summary of the method: as §3
[17] = system: Rattus norvegicus; experiment: In vivo inhibition of galactitol accumulation in the sciatic nerves of ratat a dose of 51 mg/kg/day; NS=not significant; assay type: functional, organism-based; settings: Sciatic nerve
[18] = system: Rattus norvegicus; experiment: In vivo inhibition of galactitol accumulation in the diaphragm of rat at a dose of 51 mg/kg/day; assay type: functional
[19] = system: Rattus norvegicus; experiment: In vivo inhibition of sorbitol accumulation in rat sciatic nerves at 10e-6 M concentration; assay type: functional, Sciatic nerve; summary of the method: as §2
[20] = system: Rattus norvegicus; experiment: In vivo inhibition of galactitol accumulation in the diaphragm of rat. at a dose of 27 mg/kg/day; assay type: functional
[21] = system: Rattus norvegicus; experiment: In vivo inhibition of galactitol accumulation in the sciatic nerves of rat at a dose of 27 mg/kg/day; assay type: functional; settings: Sciatic nerve
[22] = system: Rattus norvegicus; experiment: In vivo inhibition of galactitol accumulation in the sciatic nerves of rat at a dose of 10 mg/kg/day; assay type: functional; settings: Sciatic nerve
[23] = system: Rattus norvegicus; experiment: In vivo inhibition of galactitol accumulation in the diaphragm of rat at a dose of 10 mg/kg/day; assay type: functional
[24] = system: Rattus norvegicus; experiment: In vivo inhibition of galactitol accumulation in the diaphragm of rat at a dose of 106 mg/kg/day; assay type: functional
[25] = system: Rattus norvegicus; experiment: In vivo inhibition of galactitol accumulation in the sciatic nerves of ratat a dose of 106 mg/kg/day; assay type: functional; settings: Sciatic nerve
[26] = system: Rattus norvegicus; experiment: In vivo inhibition of galactitol accumulation in the diaphragm of rat at a dose of 107 mg/kg/day; assay type: functional
[27] = system: Rattus norvegicus; experiment: In vivo inhibition of galactitol accumulation in the sciatic nerves of rat at a dose of 107 mg/kg/day; assay type: functional; settings: Sciatic nerve
[28] = system: Rattus norvegicus; experiment: In vivo inhibition of galactitol accumulation in the sciatic nerves of rat at a dose of 105 mg/kg/day; NS=not significant; assay type: functional, organism-based; settings: Sciatic nerve
[29] = system: Rattus norvegicus; experiment: In vivo inhibition of galactitol accumulation in the diaphragm of rat at a dose of 105 mg/kg/day; NS=not significant; assay type: functional, organism-based
[30] = system: Rattus norvegicus; experiment: In vivo inhibition of galactitol accumulation in the sciatic nerves of rat at a dose of 97 mg/kg/day; assay type: functional; settings: Sciatic nerve
[31] = system: Rattus norvegicus; experiment: In vivo inhibition of galactitol accumulation in the diaphragm of rat at a dose of 57 mg/kg/day; assay type: functional
[32] = system: Rattus norvegicus; experiment: In vivo inhibition of galactitol accumulation in the sciatic nerves of rat at a dose of 57 mg/kg/day; assay type: functional; settings: Sciatic nerve
[33] = system: Rattus norvegicus; experiment: In vivo inhibition of galactitol accumulation in the diaphragm of rat at a dose of 97 mg/kg/day; assay type: functional

SMILES: COc1ccc2c(C(=O)N(CC(=O)O)C(=O)N(C)C)cccc2c1C(F)(F)F
- inhibition [1]: inactive
- inhibition [2]: 3%
- Inhibition [3]: 34%
- inhibition in vivo at 100 mg/kg/day [4]: 21%
- inhibition [5]: inactive

SMILES: COc1ccc2c(/C(=N/C#N)N(C)CC(=O)O)cccc2c1C(F)(F)F
- inhibition in vivo at 100 mg/kg/day [9]: 72%
- Inhibition [10]: 70%
- inhibition in vivo at 100 mg/kg/day [11]: 61%
- inhibition [2]: 81%
- Inhibition [12]: 81%
- inhibition in vivo at 26 mg/kg/day [13]: 44%
- inhibition [14]: 80%
- inhibition in vivo at 26 mg/kg/day [15]: 30%

SMILES: COC(=O)N(CC(=O)O)C(=S)c1cccc2c(C(F)(F)F)c(OC)ccc12
- inhibition [16]: 88%
- inhibition [17]: inactive
- Inhibition [3]: 61%
- inhibition in vivo at 51 mg/kg/day [18]: 80%
- Inhibition [19]: 36%
- inhibition [8]: 29%

SMILES: CSc1ccc2c(C(=O)N(C)CC(=O)O)cccc2c1C(F)(F)F
- inhibition in vivo at 106 mg/kg/day [24]: 73%
- inhibition [2]: 85%
- inhibition [14]: 51%
- inhibition in vivo at 106 mg/kg/day [25]: 36%
- Inhibition [3]: 73%
- Inhibition [19]: 34%

SMILES: COc1ccc2c(C(=O)N(CC(=O)O)C(=O)OCC(C)(C)C)cccc2c1C(F)(F)F
- inhibition [28]: inactive
- inhibition [2]: 64%
- inhibition [29]: inactive
- inhibition [14]: 18%
- Inhibition [3]: 37%
- Inhibition [19]: 28%

SMILES: CCOC(=O)N(CC(=O)O)C(=O)c1cccc2c(C(F)(F)F)c(OC)ccc12
- inhibition in vivo at 97 mg/kg/day [30]: 90%
- inhibition in vivo at 57 mg/kg/day [31]: 70%
- inhibition in vivo at 57 mg/kg/day [32]: 56%
- inhibition [2]: 98%
- inhibition [14]: 81%
- Inhibition [3]: 88%
- inhibition in vivo at 97 mg/kg/day [33]: 83%
- Inhibition [19]: 51%

Continued, in another order:

- inhibition [2]: 89%
- inhibition [8]: 66%
SMILES: COc1ccc2c(C(=O)N(CC(=O)O)C(=O)OCc3ccccc3)cccc2c1C(F)(F)F
- inhibition [6]: inactive
- inhibition [7]: inactive
- Inhibition [3]: 28%
- inhibition [5]: inactive

- inhibition [2]: 95%
- inhibition [14]: 71%
SMILES: CSc1ccc2c(C(=S)N(C)CC(=O)O)cccc2c1C(F)(F)F
- inhibition in vivo at 27 mg/kg/day [20]: 90%
- inhibition in vivo at 27 mg/kg/day [21]: 64%
- inhibition in vivo at 10 mg/kg/day [22]: 26%
- inhibition in vivo at 10 mg/kg/day [23]: 86%
- Inhibition [3]: 93%
- Inhibition [19]: 72%

- inhibition [2]: 96%
- inhibition [14]: 89%
SMILES: COc1ccc2c(C(=O)N(C=O)CC(=O)O)cccc2c1C(F)(F)F
- inhibition in vivo at 107 mg/kg/day [26]: 82%
- Inhibition [3]: 65%
- Inhibition [19]: 42%
- inhibition in vivo at 107 mg/kg/day [27]: 51%
